5HT1a antag = human 5-HT1a receptor antagonists, primary screen, cell-based, CHO, Ga15 NFAT-bla reporter; 5-hydroxytryptamine receptor 1A (Homo sapiens), P08908; CHO 5-HT1a Ga15 NFAT-bla reporter, antagonist mode; inhibition, % at 10 µM; 62,000 tested, 0.68% active; AID 612, 2007;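 active = inhibition above the mean of all tested compounds plus 3 SD, cut at about 43% in these data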;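 note: receptor stimulated by 5-CT agonist at 100 nM near EC80; beta-lactamase reporter measured by ratiometric fluorescence of a cleavable substrate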
S1P3 agonist = human S1P3 receptor agonists, primary screen, cell-based, primary and confirmation, NFAT-BLA reporter. S1P3 NFAT-BLA reporter cells, agonism, FRET ratio; relative to 1 µM S1P, basal subtracted. Sphingosine 1-phosphate receptor 3 (Homo sapiens), Q99500. activation, % at 4.5 µM. 60,000 tested, 0.1% active;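 active = activation above the screen-wide mean plus 3 SD, cut at about 4.5% in these data, passing the limit was not always enough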
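Assay system: CHO cells stably expressing human S1P3, Gα16 and NFAT-β-lactamase reporter. Timing: overnight plating, 4 h compound 37 °C, 2 h substrate RT. Signal: β-lactamase FRET emission ratio 460/535 nm. Measure: percent activation versus median 1 µM S1P response, basal-subtracted, per plate. Repeats: primary screen single test, confirmation screen in triplicate.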
S1P1 ag pot = S1P1 agonists and agonism potentiators, primary screen, cell-based, primary and confirmation screens, CRE-bla reporter; Sphingosine 1-phosphate receptor 1 (Homo sapiens), P21453; S1P1 CRE-bla cells, forskolin, beta-lactamase FRET, potentiator mode; S1P1 agonist co-added at EC20, 2 nM; 100% = saturating reference agonist, 0% = basal; activation, % at 9.5 µM; 56,000 tested, 0.57% active; AID 449, 2006;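 active = activation above a cutoff set at the mean activation of all tested compounds plus 3 SD, cut at about 54% in these data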;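 note: forskolin at 4 µM as EC80 and the EC20 agonist is SEW2871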
Target sequence (P21453 whole entry, looked up): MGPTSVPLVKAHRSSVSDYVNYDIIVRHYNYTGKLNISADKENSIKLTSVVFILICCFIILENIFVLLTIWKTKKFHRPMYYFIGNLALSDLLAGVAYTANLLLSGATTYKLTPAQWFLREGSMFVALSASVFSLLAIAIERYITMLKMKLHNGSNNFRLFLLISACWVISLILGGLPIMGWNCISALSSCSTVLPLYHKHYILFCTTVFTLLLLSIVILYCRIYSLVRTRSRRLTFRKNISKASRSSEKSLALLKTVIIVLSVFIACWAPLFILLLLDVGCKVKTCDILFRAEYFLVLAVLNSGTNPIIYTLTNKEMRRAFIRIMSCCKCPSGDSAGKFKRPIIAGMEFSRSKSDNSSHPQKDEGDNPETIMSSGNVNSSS
HTR1E antagonist = 5-HT1E receptor antagonists, primary screen, cell-based, HTS; inhibition, % at 6 µM; CHO 5-HT1E Ga15 NFAT-bla reporter, FRET, antagonist; 65,000 tested, 0.99% active; AID 571, 2007; 5-hydroxytryptamine receptor 1E (Homo sapiens), P28566;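 active = inhibition above a set limit, the mean inhibition across every tested compound plus 3 SD, cut at about 29% in these data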;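 note: signal is the 460 over 535 nm emission ratio of beta-lactamase substrate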
HTR1A agonist = human 5-HT1a receptor agonists, primary screen, cell-based, CHO, Ga15 NFAT-bla reporter. 65,000 tested, 0.56% active. CHO 5-HT1a Ga15 NFAT-bla reporter, FRET ratio; 0% basal, 100% maximal reference agonist. 5-hydroxytryptamine receptor 1A (Homo sapiens), P08908. activation, % at 10 µM;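 active = activation above the screen-wide mean activation plus 3 SD, cut at about 19% in these data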
HTR1E agonist = 5-HT1E receptor agonists, primary screen, cell-based, HTS; 65,000 tested, 0.69% active; CHO 5-HT1E Ga15 NFAT-bla reporter, FRET; 0% DMSO wells, 100% control agonist wells; 5-hydroxytryptamine receptor 1E (Homo sapiens), P28566; activation, % at 6 µM;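 active = activation above a set limit, the screen-wide mean activation plus 3 SD, cut at about 8.5% in these data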
Each line names hits and unclear results; the compound was inactive in the other large screens. In the library only some 3% were active in any assay of this set; here they are far more common.

COc1cc(CN2CCN(c3cccc(C)c3C)CC2)cc(Br)c1O	HTR1E agonist 36.1
CCn1c(Cc2ccc(OC)cc2)nnc1SCC(=O)Nc1nc2ccccc2s1	none
COc1cccc(NC(=O)N2CCN(c3cccc(C)c3)C(C)C2)c1 (configuration not stated)	none
CCOC(=O)C(O)(NC(=O)c1cccnc1)C(F)(F)F (configuration not stated)	HTR1E agonist 10.1
C=CCOc1cccc(C2C(C(=O)c3ccco3)=C(O)C(=O)N2CCN(CC)CC)c1 (configuration not stated)	HTR1A agonist 20
Clc1ccccc1CSc1nnc(-c2ccccn2)n1Cc1ccco1	none (no result: S1P3 agonist, S1P1 ag pot)
CCOc1ccccc1OCC(O)CNC (configuration not stated)	none
CCC(C)(C(=O)NC1CCCC1)N(Cc1cccs1)C(=O)Cc1cccs1 (configuration not stated)	5HT1a antag 59 (no result: S1P3 agonist, S1P1 ag pot)
Cc1nc2ccc3nc(NC(=O)C4COc5ccccc5O4)sc3c2s1 (configuration not stated)	S1P1 ag pot 67
O=C(COc1ccc(Cl)cc1Cl)Nc1ccc(Cl)cn1	none
O=C1CNC(=O)/C1=C\N1CCN(C(c2ccccc2)c2ccccc2)CC1	none
COc1ccccc1-c1cc(C(F)(F)F)nc(S(=O)(=O)CCCC(=O)Nc2cc(C)on2)n1	HTR1E antagonist 46
Cn1c(C(=O)N2CCCc3ccccc32)cc2sccc21	S1P1 ag pot 85.7
CCCCC(c1nnnn1CC1CCCO1)N1CCN(c2nc3ccccc3s2)CC1 (configuration not stated)	HTR1E agonist 10
O=C(Nc1ccc(N2CCOCC2)cc1)c1cnsn1	none
CCOC(=O)C(C)c1nn(C)c(=O)c2ccccc12 (configuration not stated)	none (no result: S1P1 ag pot)
CC(C)Sc1nc(N2CCOCC2)c2c(c1C#N)CC(C)(C)SC2	none
O=c1/c(=C\c2cccnc2)sc2nc3ccccc3n12	none
CCOc1ccc2[nH]c(=O)c(CN(Cc3cccs3)Cc3nnnn3C(C)(C)CC)cc2c1	HTR1E agonist 9.5
CC1CCN(C(=S)c2ccccc2O)CC1	none
CCOC(=O)C1CCCN(C(=O)c2c(-c3ccccc3Cl)noc2C)C1 (configuration not stated)	none
O=C(CN1CCC(NC(=O)c2cccc(F)c2)CC1)NCc1ccccc1F	HTR1A agonist 27 (no result: S1P3 agonist, S1P1 ag pot)
Cc1cc(C)nc(SCC(=O)Oc2ccc3oc(=O)cc(C)c3c2)n1	none (no result: S1P3 agonist, S1P1 ag pot)
COc1ccc(CC(C)N2CCN(c3ccccc3OC)CC2)cc1OC (configuration not stated)	5HT1a antag 98.2
Cc1ccc(S(=O)(=O)N2CCCSCC2)cc1	HTR1A agonist 49
Cc1cc(C(=O)CSc2nnnn2-c2ccc(O)cc2)c(C)n1Cc1ccc2c(c1)OCO2	S1P1 ag pot 61.3
Cc1ccc(S(=O)(=O)NCCCN2CCOCC2)c(C)c1	none (no result: S1P3 agonist, S1P1 ag pot)
Cc1nc(Nc2nc(=O)c3ccccc3n2C)nc2c(C)cccc12	none
COc1ccc(N2CCN(CCNC(=O)c3ccc(NC(=O)C4CCCO4)cc3)CC2)cc1 (configuration not stated)	none (no result: S1P3 agonist, S1P1 ag pot)
Cc1occc1-c1nnc(SCC(=O)c2cc3ccccc3oc2=O)o1	none
Cc1nnc(SCC(=O)N2CCN(S(=O)(=O)c3ccc(Cl)cc3)CC2)n(N)c1=O	HTR1E agonist 24
CCOc1ccccc1N1CCN(Cc2ccc(OC)c(OC)c2OC)CC1	5HT1a antag 79.8, HTR1E agonist 16.6
CN1CCN(c2nc(-c3ccncc3)nc3ccccc23)CC1	HTR1E agonist 9.1 (no result: S1P1 ag pot)
CCS(=O)(=O)Nc1ccc(-c2ccc(NS(=O)(=O)CC)c(OC)c2)cc1OC	none (no result: S1P1 ag pot)
O=C(Nc1nc(=O)c2ccccc2s1)c1ccccc1	none (no result: 5HT1a antag)
COc1ccc(C2=Nn3c(nnc3-c3ccccc3)SC2)cc1OC	HTR1E antagonist 49 (no result: 5HT1a antag)

Screening results: PubChem, The Scripps Research Institute Molecular Screening Center
